According to ChEMBL document CHEMBL1138827, “Design of new cognition enhancers: from computer prediction to synthesis and biological evaluation” (2004):

How the values were obtained:
Rattus norvegicus [1] = experiment: Effect on increase in reflex latent time after administration of 1 mg/kg of the compound; type: functional
In short: (§1)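 Rats (180-200 g), scopolamine-induced amnesia in a step-through passive avoidance task. Scopolamine 2 mg/kg ip 15 min before training; test substance suspended in 0.5% Tween-80, given ip at 1 or 10 mg/kg 30 min before training; vehicle controls. Retention tested 24 h later: latency to enter dark chamber (max 180 s) and % animals not entering. n=12 per group.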

Rattus norvegicus [2] = experiment: Effect on number of animals not entering the dark chamber after administration of 10 mg/kg of the compound
Rattus norvegicus [3] = experiment: Effect on latency to enter dark chamber after administration of 1 mg/kg of the compound; type: functional; in short: as §1
Rattus norvegicus [4] = experiment: Effect on increase in reflex latent time after administration of 600 mg/kg of the compound; type: functional
Rattus norvegicus [5] = species: Rattus norvegicus; experiment: […]; type: functional; details: dose 400 mg/kg
Rattus norvegicus [6] = experiment: Effect on increase in reflex latent time after administration of 400 mg/kg of the compound; type: functional
Rattus norvegicus [7] = experiment: Effect on increase in reflex latent time after administration of 10 mg/kg of the compound; type: functional; in short: as §1

| SMILES | Time (Rattus norvegicus [1]) [s] | Number (Rattus norvegicus [2]) [%] | Number (Rattus norvegicus [3]) [%] | Time (Rattus norvegicus [3]) [s] | Number (Rattus norvegicus [4]) [%] | Number (Rattus norvegicus [5]) [%] | Time (Rattus norvegicus [6]) [s] | Number (Rattus norvegicus [7]) [%] |
| --- | --- | --- | --- | --- | --- | --- | --- | --- |
| O=[N+]([O-])c1ccc(/C=N/c2nc(-c3ccccc3)cs2)cc1 | 157 | 42 | 58 | 88 | – | – | – | – |
| Oc1ccc(/C=N/c2nccs2)cc1 | 96 | 14 | 42 | 41 | – | – | – | – |
| NC(=O)CN1CCCC1=O [PIRACETAM] | – | – | – | – | 58 | 33 | 75 | – |
| Oc1ccc(/C=N/c2nc3ccccc3s2)cc1 | 104 | 0 | 58 | 15 | – | – | – | – |
| O=[N+]([O-])c1ccc(/C=N/c2nccs2)cc1 | 68 | 50 | 42 | 129 | – | – | – | – |
| Clc1ccc(/C=N/c2nccs2)cc1 | 61 | 66 | 25 | 123 | – | – | – | – |
| C(=N\c1nc(-c2ccccc2)cs1)/c1ccccc1 | 12 | 33 | 0 | 68 | – | – | – | – |
| CC(=O)N1CCOC1c1cccc(Cl)c1 (configuration not stated) | 25 | – | 0 | 103 | – | – | – | 58 |
| CN1[C@@H]2C[C@@H](OC(=O)[C@H](CO)c3ccccc3)C[C@H]1[C@@H]1O[C@@H]12 [SCOPOLAMINE] | 53 | – | 17 | – | – | – | – | – |
| Cc1csc(/N=C/c2ccc([N+](=O)[O-])cc2)n1 | 76 | 50 | 42 | 126 | – | – | – | – |
